In the EternaBench riboswitch data:

System: MS2 coat protein
Assay: apparent Kd, MS2 coat protein; higher = weaker binding; RNA-MaP array; FMN 200 µM where present
How it was run: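 Two titrations, one without ligand and one with constant ligand, were run with SNAP-549-labelled MS2 coat protein from 0.7 or 1.5 nM, doubling to 3 µM. The targets were designs transcribed by stalled E. coli RNA polymerase on Illumina sequencing-chip clusters, in 100 mM Tris-HCl pH 7.5, 80 mM KCl, 4 mM MgCl2, BSA, DTT, yeast tRNA and Tween-20. The apparent Kd is the median of filtered per-cluster binding-curve fits, with green signal normalised to red-channel RNA signal and control-cluster median Fmax.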

[1] = designed as: OFF switch for flavin mononucleotide, no ligand
[2] = ligand present: flavin mononucleotide, designed as: OFF switch for flavin mononucleotide
[3] = designed as: ON switch for flavin mononucleotide, no ligand
[4] = ligand present: flavin mononucleotide, designed as: ON switch for flavin mononucleotide

| Sequence | apparent Kd [1] [nM] | apparent Kd [2] [nM] | apparent Kd [3] [nM] | apparent Kd [4] [nM] |
| --- | --- | --- | --- | --- |
| ACUAAACGAGGAUAUACUAACAAACCUCAAACAUACAUCAAACAUGAGGAUCACCCAUGUAGAAGGCGUAAACU | 37.6 | 17.6 | – | – |
| ACUAGAUGAGGAUAUGCAUAUUUUCGUGUUCUUCUAGAUUAACAUGAGGAUCACCCAUGUAGAAGGCGUCUGGA | 17.8 | 26 | – | – |
| ACUAGAUGAGGAUAUGCAUGUUUUCAUGUUCUUCUAGAUUAACAUGAGGAUCACCCAUGUAGAAGGCGUCUUAU | 19.4 | 37.9 | – | – |
| ACUAUACGAGGAUAUGCUGUCAAUACUCCGGAGUUAGUAUGACAUGAGGAUCACCCAUGUAGAAGGCGUAUACU | 26.7 | 19.6 | – | – |
| ACUCUACAUGAGGAUCACCCAUGUUGAGCCCAUCAAGGAUAUGGGUCUUAAUCGCGGGUGCCAGAAGGUGAUGGUU | – | – | 91 | 109 |
| ACUGAAGUCACAGGAUAUCAUAUGUCGGCACAUUGAGAAGGGUGACUGGGCUACAUGAGGAUCACCCAUGUGCCGUCGUAACAA | – | – | 104 | 80.4 |
| ACUGCAUAGGCAGGAUAUGCAAUAAUUCGAAUAAAAUAUAACGAAUUAACAUGAGGAUCACCCAUGUAGAAGGGCCUGUGCAGU | 6.46 | 5.46 | – | – |
| ACUGUUUGAUUCCUCUUAUACAUGAGGAUCACCCAUGUUAUCGAGGAUAUGCAUUAGAGUGUUUAGCAGAAGGCGAUGUAAUUC | 5.89 | 12.9 | – | – |
| ACUGUUUGAUUCCUCUUAUACAUGAGGAUCACCCAUGUUAUCGAGGAUAUGCAUUAGAGUGUUUAGCAGAAGGCGAUGUAAUUG | 6.84 | 19.9 | – | – |
| ACUGUUUGAUUCCUCUUAUACAUGAGGAUCACCCAUGUUAUCGAGGAUAUGCAUUAGAGUGUUUGGCAGAAGGCGAUGUAAUUG | 6.9 | 23.4 | – | – |
| ACUUAAAUACCCAAAAGUCGGGCGGAGGAUAUGGAGCUUCCACCACAUGAGGAUCACCCAUGUCUUCAGAAGGCCGCCCUUGGG | – | – | 89.6 | 8.79 |
| ACUUAUAGAGGAUAUACAGUUUAUUACAUGAGGAUCACCCAUGUUCUUCAAUGUAUAUAAGUAGAAGGCUAAGGAA | 35 | 175 | – | – |
| ACUUCACAUGAGGAUCACCCAUGUCAGGCCGGACUAGGAUAUUAUCAACCAGAGUAACCAUAAGAAGGAGUAGGAA | – | – | 64.4 | 78.4 |
| ACUUGGUUACAGAAGGGCAUUUAUAAUUAUCAUUACUCAUCCUAUGUUUGCAGGAUAUGUUUAACAUGAGGAUCACCCAUGUAC | – | – | 171 | 97.6 |
| ACUUGUAAGCAGAAGGCAGUCAUUAUAUUCGUCAUGUAGACAUGAGGAUCACCCAUGUAUAGUACUGAGGAUAUGCAUCGAUAG | 7.84 | 12.9 | – | – |
| ACUUUACGAGGAUAUACUGUCGGGCCUCGGGCGUCCCUGCGACAUGAGGAUCACCCAUGUAGAAGGCGUUUACU | 20.6 | 35.2 | – | – |
| AGAAACUACGAGAAGGACAUGUGGAAAAACGCAAACAUGAGGAUCACCCAUGUAGGAUAUCGUAGUUUCAGGAUCGUGAGAUCA | 304 | 367 | – | – |
| AGAAACUACGAGAAGGACAUGUGGAAAACCGCAAACAUGAGGAUCACCCAUGUAGGAUAUCGUAGUUUCAGGAUCGUGAGAUCA | 772 | 148 | – | – |
| AGAAAGGUAGGAUAUACGAAAAAAAAGGGUAGAAAAAAAACACAUGAGGAUCACCCAUGUAGAAGGACCAAAGA | 28.9 | 96.6 | – | – |

| Sequence | apparent Kd [1] [nM] | apparent Kd [2] [nM] | apparent Kd [3] [nM] | apparent Kd [4] [nM] |
| --- | --- | --- | --- | --- |
| AGAAAUUAGUGAGGAUAUGCAUAAUUUGUAGCUGCAGAAGGCACGGACCACAAGACAUGAGGAUCACCCAUGUGGUAUUUAGAU | 26.8 | 28 | – | – |
| AGAAAUUAGUGAGGAUAUGCUUAAAUUGUAGUUGCAGAAGGCACGGACCACAAGACAUGAGGAUCACCCAUGUGGUAUUUAGAU | 28.9 | 33 | – | – |
| AGACAGAUCGAGAAGGGAACAUGAGGAUCACCCAUGUGGAAGACUUGAUGUUCAGGAUAUCGAAAGCCUGAGUUAGAUGAAUUG | 26.5 | 115 | – | – |
| AGACUGAAGCAAGGAUAUUGUAAAGUUAUCGUACAAGAAGGUGCUGUUUAUGUCUCUUUACAUGAGGAUCACCCAUGUUUUUAA | – | – | 22.6 | 24.2 |
| AGACUGAAGCAAGGAUAUUGUAAGGUUAUCGUACAAGAAGGUGCUGUUUAUGUCUCUUUACAUGAGGAUCACCCAUGUUUUUAA | – | – | 22.2 | 23.5 |
| AGAGCCGGCACCGAGGAUAUUCAUAUUAAAACAUGAGGAUCACCCAUGUAGGCCAGAAGGCCUUGGGAGAAGGCGGAUCGGCUCG | – | – | 707 | 39.5 |
| AGAUAACAUGAGGAUCACCCAUGUGAGGAUAUUUACCCAAGAGCUUCGGCUCUCAGGUGGAGAAGGCACGUUGA | 51.3 | 76.8 | – | – |
| AGAUAACAUGUAGGAUAUCGAGGCCUGAGGCCUCGAGAAGGACAUGAGGAUCACCCAUGUUUGCCGAGCAUGGAAUCACGCACU | 18.4 | 54.6 | – | – |
| AGAUAGUUAUAACGCCAUCCCUACAUGAGGAUCACCCAUGUGCAGGAUAUAGGCUUGAAGCAGACCUAGAAGGGCACAGGCUGA | 8.34 | 22.2 | – | – |
| AGAUCCGCAGGAUAUGUCAAUUUACACAUGAGGAUCACCCAUGUGCCUUGUGUCAGCUUGAUAGAAGGGCGGACUA | 330 | 575 | – | – |
| AGAUGACAAAGUCAUCUCGCUUUGACAUGAGGAUCACCCAUGUAGGAUAUAUUACUCAAAGAGUAAUAGAAGGACAUGUGUCUG | 49 | 155 | – | – |
| AGAUGACAAAGUCAUCUUCAACGGACAUGAGGAUCACCCAUGUAGGAUAUGCUACUCAAAGAGUAGCAGAAGGACAUGUGUCUU | 35 | 193 | – | – |
| AGAUGGUCAGGAUAUGCGUGAAGAAUAAAACAAAUAACAACGCAGAAGGGACAUGAGGAUCACCCAUGUCAUCA | 21.9 | 17.3 | – | – |
| AGAUGUACCUAGGAUAUCCGUCGAAUUGGACUAGGAGAAGGAGGUACAUGAGGAUCACCCAUGUAUGACUCCUG | 10.5 | 13.1 | – | – |
| AGAUUACGAGGAUAUCGAGUUUAGUACAUGAGGAUCACCCAUGUUAUCCAGGUCUCGUUUCGAGAAGGCGUGAUUC | 256 | 92.3 | – | – |
| AGAUUGAAUGAGGAUAUCGAAGCGGGUACGAAGCGAGAAGGCAUGACAUGAGGAUCACCCAUGUAGUGUGGGUU | 465 | 435 | – | – |
| AGCACGAAAGUGCAACGAUGUACGAGAAGGACAUGAGGAUCACCCAUGUAGGAGUAACUCCAAAUGUAGGAUAUCGUACAUCGA | 568 | 79 | – | – |
| AGCACGAAAGUGCAACGAUGUAGCAGAAGGACAUGAGGAUCACCCAUGUAAGCAGUAUCUGCAAUGUAGGAUAUGCUACAUCGA | 13.6 | 119 | – | – |
| AGCACGAAAGUGCAACGAUGUAGCAGAAGGACAUGAGGAUCACCCAUGUAAGGUCUAUGACCAAUGUAGGAUAUGCUACAUCGA | 6.62 | 35 | – | – |

| Sequence | apparent Kd [1] [nM] | apparent Kd [2] [nM] | apparent Kd [3] [nM] | apparent Kd [4] [nM] |
| --- | --- | --- | --- | --- |
| AGCAGACGAGGAUAUAGAUUUGUUGACAUGAGGAUCACCCAUGUGAUCGAUCUAUUAUAUUUAGAAGGUGUCUGCU | 12.9 | 13.5 | – | – |
| AGCAUGCUAGGAUAUACGGGACAUUAGGGUUCGUUGUGUGGACAUGAGGAUCACCCAUGUAGAAGGAGCGUGCA | 86.6 | 374 | – | – |
| AGCAUGUGAGGAUAUGUGACCCUCGUCCGAAGGAUGAGGGAAUAGAAGGCACAUGAGGAUCACCCAUGUGAUGA | 54.1 | 156 | – | – |
| AGCCAACAUGAGGAUCACCCAUGUCUACAGGAUUAAGGAUAUGGGCAGGACUUCCCUGCACUAGAAGGUGAUCCAA | – | – | 28.9 | 251 |
| AGCUAGUCAGGAUAUACGUAAAUGUCGAAAGACGUAUUGGGACAUGAGGAUCACCCAUGUAGAAGGGACUAGCA | 27.2 | 108 | – | – |
| AGCUGGAGAGGAUAUACGUGAGUGAUAAAAGUCUGAUAACUACAUGAGGAUCACCCAUGUAGAAGGCUCUGGCA | 66.2 | 19.4 | – | – |
| AGCUGGUGACAGCAAGAAACUUCACAUGAGGAUCACCCAUGUAGAAGGCUGUACGGUUACCGUACAGAGGAUAUACAUUGAAGU | 7.16 | 13.3 | – | – |
| AGCUGGUGACAGCAUCGAGCUUAACAUGAGGAUCACCCAUGUAGAAGGCUGUACGGUUACCGUACAGAGGAUAUACAUAGCUCG | 6.79 | 7.04 | – | – |
| AGCUGGUUAGGAUAUACAUGAGGAUCACCCAUGUUAAAAAAAAAAAAAAGAUUAAAGUGUAGAAGGGAUUAGUA | 40.4 | 37.1 | – | – |
| AGCUGUGGCCAAGGAUAUCUAACCUUAAAUACCGACGUAUAGUCGGACAUGAGGAUCACCCAUGUGGAGAAGGUGGUCUCAGCA | 25.3 | 37.3 | – | – |
| AGGAAGUGAGGAUAUGCUGCUCGUCACUUGCGUGAUGAGUAGCAGAAGGCACAUGAGGAUCACCCAUGUAAAGA | 40.2 | 55.1 | – | – |
| AGGAUGUUAGGAUAUCGGAGAUGCGGGAGGAGGUGGAGGUACGAGAAGGAACAUGAGGAUCACCCAUGUGGAAG | 20.3 | 19.9 | – | – |
| AGGGAGGGCGUGGAGGCGGAGGGACGAGAAGGUACACAUGAGGAUCACCCAUGUAGAGUGGGAGGUAAGGAUAUUGGAUGGUGG | – | – | 101 | 66.9 |
| AGGGCUUAAUGGCCCUAUGAGAUGAGAAGGGUAGGAGGGUGGAAGUACAUGAGGAUCACCCAUGUACAGGAUAUCAUGCCGAUU | 6.32 | 6.07 | – | – |
| AGGGUAGACGUAGGAUAUACGGAAUGAAUGAAAGUAGAAGGAUGACAUGAGGAUCACCCAUGUGAAAUGAAAUGAUGAAGGGUG | 579 | 510 | – | – |
| AGGGUAGUAGGAUAUACAUGAGGAUCACCCAUGUUUCCAUUGCGUGACUGGUCCUAGUGUAGAAGGGCUAGCAC | 18.6 | 17.6 | – | – |
| AGGGUAUGAACAUGAGGAUCACCCAUGUACUAGGAAACGAAUGAGGAUAUCGAUAGCAAAGCUAUCGAGAAGGCAUGGGACCCU | – | – | 322 | 59.2 |
| AGGGUGGGAGGAUAUCCAAUAUAUGACAUGAGGAUCACCCAUGUUUCCACUCGUACCUCCGGAGAAGGCCCUUCCA | 19.9 | 19.7 | – | – |
